Assay [1] in a line: Displacement of [3H]YM-09-151-2 from D2-like receptor in pig striatal membrane. Format: cell membranes, Sus scrofa, Striatum. In short, it runs like this:
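Pig striatal membranes (about 200 µg protein) in Tris–HCl pH 7.4 with protease inhibitors, incubated to equilibrium (60 min, 30 °C) with 0.3 nM [3H]YM-09-151-2 and at least six compound concentrations. Nonspecific binding defined with 2.5 mM dopamine. Filtration, scintillation counting. IC50 converted to Ki by Cheng–Prusoff; 3–5 experiments in triplicate. Radioligand Kd 0.40 nM.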

The nature of assay [2]: Displacement of [3H]2BFI from I2 imidazoline binding site in rat brain membrane. Format: cell membranes. In outline: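 Rat whole-brain membranes (about 300 µg protein) incubated to equilibrium (30 min, room temperature) with 1 nM [3H]2-BFI and increasing compound concentrations in 50 mM Tris–HCl, 1 mM MgCl2, pH 7.4. Nonspecific binding defined with 10 µM BU224. Filtration, scintillation counting. At least six concentrations; IC50 converted to Ki by Cheng–Prusoff; 3–5 experiments in triplicate.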

Assay [3] concerns the target T1, Adrenergic receptor alpha-2 (Rattus norvegicus, UniProt P22086+P19328+P22909).
T1 sequence (P22086 whole entry): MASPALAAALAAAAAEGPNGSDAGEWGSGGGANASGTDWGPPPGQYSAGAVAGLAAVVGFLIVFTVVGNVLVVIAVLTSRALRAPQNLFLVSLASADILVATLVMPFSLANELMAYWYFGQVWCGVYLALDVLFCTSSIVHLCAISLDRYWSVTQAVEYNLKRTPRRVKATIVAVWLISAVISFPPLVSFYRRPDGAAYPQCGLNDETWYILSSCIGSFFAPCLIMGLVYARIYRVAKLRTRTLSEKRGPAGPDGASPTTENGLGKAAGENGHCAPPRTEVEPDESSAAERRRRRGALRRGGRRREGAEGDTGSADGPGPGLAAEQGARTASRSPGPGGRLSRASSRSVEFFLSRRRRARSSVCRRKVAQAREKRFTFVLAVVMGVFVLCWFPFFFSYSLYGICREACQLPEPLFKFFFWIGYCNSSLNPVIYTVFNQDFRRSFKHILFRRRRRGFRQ
T1 sequence (P19328 whole entry): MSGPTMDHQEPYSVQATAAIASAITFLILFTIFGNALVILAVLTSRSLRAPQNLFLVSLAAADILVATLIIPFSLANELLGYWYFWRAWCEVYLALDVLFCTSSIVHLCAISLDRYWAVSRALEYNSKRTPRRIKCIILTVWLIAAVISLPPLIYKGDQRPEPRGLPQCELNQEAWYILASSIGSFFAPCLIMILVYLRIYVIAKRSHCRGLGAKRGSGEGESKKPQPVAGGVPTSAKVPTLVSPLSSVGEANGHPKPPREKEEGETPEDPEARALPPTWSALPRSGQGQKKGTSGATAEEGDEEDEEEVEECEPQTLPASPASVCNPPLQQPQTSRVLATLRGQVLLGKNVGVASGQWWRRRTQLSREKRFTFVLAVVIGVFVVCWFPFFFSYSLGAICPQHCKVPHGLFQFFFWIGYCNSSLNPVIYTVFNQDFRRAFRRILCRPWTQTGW
T1 sequence (P22909 whole entry): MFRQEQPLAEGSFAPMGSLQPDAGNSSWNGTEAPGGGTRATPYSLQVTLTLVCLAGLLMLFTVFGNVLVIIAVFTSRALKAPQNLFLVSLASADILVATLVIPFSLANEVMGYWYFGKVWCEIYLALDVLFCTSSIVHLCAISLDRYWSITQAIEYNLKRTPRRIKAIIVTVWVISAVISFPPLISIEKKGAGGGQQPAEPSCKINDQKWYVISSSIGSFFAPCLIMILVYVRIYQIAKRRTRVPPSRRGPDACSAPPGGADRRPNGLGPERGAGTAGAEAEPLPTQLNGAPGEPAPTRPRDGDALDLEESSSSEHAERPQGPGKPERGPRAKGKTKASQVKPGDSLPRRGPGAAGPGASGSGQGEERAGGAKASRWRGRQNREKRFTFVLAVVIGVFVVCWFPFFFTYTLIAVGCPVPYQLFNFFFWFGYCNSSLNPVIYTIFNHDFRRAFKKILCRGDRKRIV
In words: Displacement of [3H]RX821002 from alpha2 adrenergic receptor in rat brain membrane. In kind it is cell membranes.

Assay [4] in a line: Agonist activity at D2-like receptor in pig striatal membrane assessed as [35S]GTPgammaS binding. In kind it is functional, cell membranes, Sus scrofa, Striatum. In outline:
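Porcine striatal membranes incubated 60 min at 30 °C in 50 mM Tris–HCl pH 7.4 with GDP, 5 mM MgCl2, 0.1 mM EDTA, 0.2 mM EGTA, 0.2 mM DTT, 150 mM NaCl, 0.2 nM [35S]GTPγS and six compound concentrations. Nonspecific binding defined with unlabeled GTPγS. Filtration, scintillation counting. EC50 by nonlinear regression, three independent experiments. Intrinsic activity set relative to dopamine %Emax = 1.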
(In general: GTPγS resists hydrolysis and so accumulates on activated G proteins.)

The subject of assay [5] is Rattus norvegicus. In words: Anxiolytic-like activity in Wistar rat assessed as ambulatory activity at 0.0149 uM/kg, icv by open field test. Format: functional. In short, it runs like this: (§1)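 Male Wistar rats (200–225 g, 8 per group) given ip zolazepam/tiletamine anaesthesia before a cannula was implanted in the right lateral ventricle. Compound given icv at 0.0149 µM/kg; controls received physiological solution. Open field with two photocell rows: lower-row breaks counted as ambulatory episodes, upper-row breaks as rearing. Read-out is the % of episodes in the central area, mean ± SE.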

Assay [6] relates to Rattus norvegicus. In words: Anxiolytic-like activity in Wistar rat assessed as rearing activity at 0.0149 uM/kg, icv by open field test. In kind it is functional. In outline: as §1
Assay [7] in a line: Displacement of [3H]SCH23390 from dopamine D1-like receptor pig striatal membrane. In general terms: Displacement assays read how much labelled ligand stays bound in the presence of the test substance.

The text below walks through data of ChEMBL document CHEMBL1250524, “Novel imidazoline compounds as partial or full agonists of D2-like dopamine receptors inspired by I2-imidazoline binding sites ligand 2-BFI” (Bioorg Med Chem, 2010).

As usually defined, the Ki is the dissociation constant of the complex between target and ligand, obtained from inhibition or displacement. The EC50 is the concentration at which the effect is half-maximal. A word on the Kd: it is a measure of binding affinity in units of concentration. Low values mean tighter binding, high ones weaker binding.

As for `Oc1ccc2oc(C3=NCCN3)cc2c1`, the Ki in assay [1] was above 100 µM; in assay [2], 0.0881 µM; in assay [3], 2.95 µM.

Compound `CN1CCN=C1c1cc2cc(O)ccc2o1` showed an inhibition constant (Ki) in assay [1] above 100 µM.

On to `CCN1CCN=C1c1cc2cc(O)ccc2o1`, for which the inhibition constant Ki in assay [1] was above 100 µM; in assay [2], above 100 µM; in assay [3] it was 25.5 µM.

Turning to `CCCN1CCN=C1c1cc2cc(O)ccc2o1`, the Ki in assay [1] stood at 15.8 µM; in assay [2], 0.7 µM; in assay [3] it was 3.64 µM.

As for `Oc1ccc2cc(C3=NCCN3)oc2c1`, the Ki in assay [1] was found to be 14.5 µM; in assay [2], 0.076 µM; in assay [3], 11 µM. The half-maximal effective concentration (EC50) in assay [4] turned out to be 5.7 µM.

Turning to `CCCN1CCN=C1c1cc2ccc(O)cc2o1`, the figures for the inhibitory constant (Ki) in assay [1], in assay [2] and in assay [3] were 13.8 µM, 2.1 µM and 1.92 µM, respectively. Also, the EC50 in assay [4] turned out to be 13.3 µM.

`Oc1cc2cc(C3=NCCN3)oc2cc1O`: the inhibition constant Ki was above 100 µM in assay [1], 5.69 µM in assay [2] and 24.21 µM in assay [3].

For the compound `CCCN1CCN=C1c1cc2cc(O)c(O)cc2o1`, the Ki is above 100 µM in assay [1], 28 µM in assay [2] and 10.16 µM in assay [3].

Consider `Oc1ccc2oc(C3=NCCN3Cc3ccccc3)cc2c1`, for which the inhibition constant (Ki) in assay [1] was determined as 5 µM; in assay [2], 1.1 µM; in assay [3], 4.39 µM. Moreover, the EC50 in assay [4] amounted to 6.3 µM.

Consider `Oc1ccc2cc(C3=NCCN3Cc3ccccc3)oc2c1`, for which the Ki in assay [1] is 5.66 µM; in assay [2], 5.78 µM; in assay [3], 2.08 µM. The EC50 in assay [4] came to 5.8 µM. Further, the Activity in the assay with Rattus norvegicus [5] is 6.3%; with Rattus norvegicus [6] it was 2%.

On to `Oc1cc2cc(C3=NCCN3Cc3ccccc3)oc2cc1O`, for which the Ki in assay [1] was 18.5 µM; in assay [2] it was 10.4 µM; in assay [3], 4.43 µM. Moreover, in assay [4], the EC50 turned out to be 11.9 µM.

With `c1ccc2oc(C3=NCCN3)cc2c1`, the values for the Ki in assay [1] and in assay [2] were 47 µM and 0.0034 µM, respectively. In assay [4], the EC50 was determined as 37.7 µM.

For `NCCc1ccc(O)c(O)c1` [DOPAMINE], the Ki in assay [1] came to 3.9 µM. For the same compound, the EC50 in assay [4] came out at 4.8 µM. The same compound displayed a dissociation constant (Kd) in assay [7] of 0.00133 µM.

For `N[C@@H](Cc1ccc(O)c(O)c1)C(=O)O` [LEVODOPA], the Activity in the assay with Rattus norvegicus [5] was 5.7%; in the assay with Rattus norvegicus [6], 2%.
